Reference: ChEMBL document CHEMBL2203173 (J Med Chem, 2012)

Experiments:
Mus musculus [1] = experiment: Cardiotoxicity in BALB/c nu/nu mouse xenografted with human DMS53 cells at 6 mg/kg, iv administered for 5 days a week measured after 21 days; format: toxicity, organism-based, DMS-53; design: dose 6 mg/kg, route intravenous; conditions: in vivo, 504 h
Summary of the method: (§1)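 DMS-53 xenograft nude mice given agents iv by tail vein 5 days/week in 30% propylene glycol/saline for 21 days. At sacrifice, heart sections were stained with Gomori Trichrome to detect fibrosis. Spleen, kidney, liver, heart, lungs and brain were also stained with H&E and Perls' and examined by an independent veterinary pathologist.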

Mus musculus [2] = experiment: Toxicity in BALB/c nu/nu mouse xenografted with human DMS53 cells assessed as change in platelet count at 3 mg/kg, iv administered for 5 days a week measured after 21 days; format: organism-based, DMS-53; design: dose 3 mg/kg, route intravenous; conditions: in vivo, 504 h
Summary of the method: (§2)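 Nude mice carrying DMS-53 xenografts (treatment from 100 mm3) received iv tail-vein doses in 30% propylene glycol/saline, 5 days/week for 21 days. Hematological indices (RBC, hemoglobin, hematocrit, reticulocytes, WBC, platelets) were then compared with vehicle controls.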

Mus musculus [3] = experiment: Toxicity in BALB/c nu/nu mouse xenografted with human DMS53 cells assessed as change in reticulocyte count at 6 mg/kg, iv administered for 5 days a week measured after 21 days; format: organism-based, DMS-53; design: dose 6 mg/kg, route intravenous; conditions: in vivo, 504 h; summary of the method: as §2
Mus musculus [4] = experiment: Toxicity in BALB/c nu/nu mouse xenografted with human DMS53 cells assessed as change in reticulocyte count at 3 mg/kg, iv administered for 5 days a week measured after 21 days; format: organism-based, DMS-53; design: dose 3 mg/kg, route intravenous; conditions: in vivo, 504 h; summary of the method: as §2
Mus musculus [5] = experiment: Toxicity in BALB/c nu/nu mouse xenografted with human DMS53 cells assessed as change in organ weight at 3 mg/kg, iv administered for 5 days a week measured after 21 days; format: organism-based, DMS-53; design: dose 3 mg/kg, route intravenous; conditions: in vivo, 504 h
Summary of the method: (§3)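 DMS-53 xenograft-bearing nude mice, treatment started at 100 mm3 tumour volume: iv tail-vein dosing in 30% propylene glycol/saline, 5 days/week for 21 days. Organs were weighed at sacrifice and compared with vehicle-control mice.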

Mus musculus [6] = experiment: Toxicity in BALB/c nu/nu mouse xenografted with human DMS53 cells assessed as change in body weight at 3 mg/kg, iv administered for 5 days a week measured after 21 days; format: organism-based, DMS-53; design: dose 3 mg/kg, route intravenous; conditions: in vivo, 504 h
Summary of the method: (§4)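 DMS-53 xenografts in nude mice; dosing started at 100 mm3 tumor volume. Agents given iv via tail vein, 5 days/week for 21 days, vehicle 30% propylene glycol/saline, vehicle-treated controls. Mice sacrificed day 21. Body and organ weights and hematological indices recorded. Spleen, kidney, liver, heart, lungs and brain were stained with H&E, Perls' and Gomori Trichrome and read by an independent veterinary pathologist.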

Mus musculus [7] = experiment: Toxicity in BALB/c nu/nu mouse xenografted with human DMS53 cells assessed as change in spleen weight at 7.5 mg/kg, po administered for 3 times a week measured after 20 days; format: organism-based, DMS-53; design: dose 7.5 mg/kg, route oral; conditions: in vivo, 480 h
Summary of the method: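 DMS-53 xenograft nude mice were gavaged 3 times/week in 30% propylene glycol/saline vehicle for 20 days and then sacrificed. Organ weights and histology of spleen, kidney, liver, heart, lungs and brain were compared with vehicle controls. n = 6-11 mice/condition.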

Mus musculus [8] = experiment: Toxicity in BALB/c nu/nu mouse xenografted with human DMS53 cells assessed as change in RBC count at 7.5 mg/kg, po administered for 3 times a week measured after 20 days; format: organism-based, DMS-53; design: dose 7.5 mg/kg, route oral; conditions: in vivo, 480 h
Mus musculus [9] = experiment: Toxicity in BALB/c nu/nu mouse xenografted with human DMS53 cells assessed as change in hemoglobin level at 7.5 mg/kg, po administered for 3 times a week measured after 20 days; format: organism-based, DMS-53; design: dose 7.5 mg/kg, route oral; conditions: in vivo, 480 h
Summary of the method: (§5)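 Nude mice bearing DMS-53 xenografts gavaged 3 times/week for 20 days, vehicle 30% propylene glycol/saline, vehicle controls, n = 6-11 mice/condition. Sacrifice on day 20. Organ weights and hematological indices recorded. Spleen, kidney, liver, heart, lungs and brain examined histologically, hearts stained with Gomori Trichrome for fibrosis.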

Mus musculus [10] = experiment: Toxicity in BALB/c nu/nu mouse xenografted with human DMS53 cells assessed as change in lung weight at 7.5 mg/kg, po administered for 3 times a week measured after 20 days; format: organism-based, DMS-53; design: dose 7.5 mg/kg, route oral; conditions: in vivo, 480 h; summary of the method: as §5
Mus musculus [11] = experiment: Toxicity in BALB/c nu/nu mouse xenografted with human DMS53 cells assessed as body weight change at 20 mg/kg, po administered for 3 times a week measured after 20 days; format: organism-based, DMS-53; design: dose 20 mg/kg, route oral; conditions: in vivo, 480 h
Summary of the method: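 DMS-53 xenograft nude mice dosed by oral gavage 3 times/week in 30% propylene glycol/saline, with vehicle controls. Average body weight recorded during 20 days of treatment. n = 6–11 mice/condition, mean ± SD.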

Mus musculus [12] = experiment: Toxicity in BALB/c nu/nu mouse xenografted with human DMS53 cells assessed as hepatocellular necrosis at 3 mg/kg, iv administered for 5 days a week measured after 21 days by hematoxylin and eosin staining method; format: organism-based, DMS-53; design: dose 3 mg/kg, route intravenous; conditions: in vivo, 504 h
Summary of the method: (§6)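 Nude mice with DMS-53 xenografts dosed by tail-vein iv injection in 30% propylene glycol/saline, starting at 100 mm3 tumour volume, 5 days/week for 21 days. Spleen, kidney, liver, heart, lungs and brain were stained with H&E, Perls' (Fe loading) and Gomori Trichrome (fibrosis) by standard methods, and an independent veterinary pathologist examined them.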

Mus musculus [13] = experiment: Toxicity in BALB/c nu/nu mouse xenografted with human DMS53 cells assessed as hepatocellular necrosis at 0.75 mg/kg, iv administered for 5 days a week measured after 21 days by hematoxylin and eosin staining method; format: organism-based, DMS-53; design: dose 0.75 mg/kg, route intravenous; conditions: in vivo, 504 h; summary of the method: as §6
Mus musculus [14] = experiment: Toxicity in BALB/c nu/nu mouse xenografted with human DMS53 cells assessed as cardiac fibrosis at 6 mg/kg, iv administered for 5 days a week measured after 21 days by […]; format: organism-based, Heart, DMS-53; design: dose 6 mg/kg, route intravenous; conditions: in vivo, 504 h; summary of the method: as §1
Mus musculus [15] = experiment: Cardiotoxicity in BALB/c nu/nu mouse xenografted with human DMS53 cells at 8 mg/kg, iv administered for 5 days a week measured after 21 days; format: toxicity, organism-based, DMS-53; design: dose 8 mg/kg, route intravenous; conditions: in vivo, 504 h; summary of the method: as §1
Mus musculus [16] = experiment: Toxicity in BALB/c nu/nu mouse xenografted with human DMS53 cells assessed as change in platelet count at 4 mg/kg, iv administered for 5 days a week measured after 21 days; format: organism-based, DMS-53; design: dose 4 mg/kg, route intravenous; conditions: in vivo, 504 h; summary of the method: as §2
Mus musculus [17] = experiment: Toxicity in BALB/c nu/nu mouse xenografted with human DMS53 cells assessed as change in hemoglobin level at 8 mg/kg, iv administered for 5 days a week measured after 21 days; format: organism-based, DMS-53; design: dose 8 mg/kg, route intravenous; conditions: in vivo, 504 h; summary of the method: as §4
Mus musculus [18] = experiment: Toxicity in BALB/c nu/nu mouse xenografted with human DMS53 cells assessed as change in RBC count at 8 mg/kg, iv administered for 5 days a week measured after 21 days; format: organism-based, DMS-53; design: dose 8 mg/kg, route intravenous; conditions: in vivo, 504 h
Mus musculus [19] = experiment: Toxicity in BALB/c nu/nu mouse xenografted with human DMS53 cells assessed as change in RBC count at 4 mg/kg, iv administered for 5 days a week measured after 21 days; format: organism-based, DMS-53; design: dose 4 mg/kg, route intravenous; conditions: in vivo, 504 h
Mus musculus [20] = experiment: Toxicity in BALB/c nu/nu mouse xenografted with human DMS53 cells assessed as change in organ weight at 8 mg/kg, iv administered for 5 days a week measured after 21 days; format: organism-based, DMS-53; design: dose 8 mg/kg, route intravenous; conditions: in vivo, 504 h; summary of the method: as §3
Mus musculus [21] = experiment: Toxicity in BALB/c nu/nu mouse xenografted with human DMS53 cells assessed as change in brain histology at 4 mg/kg, iv administered for 5 days a week measured after 21 days by hematoxylin and eosin staining method; format: organism-based, DMS-53; design: dose 4 mg/kg, route intravenous; conditions: in vivo, 504 h; summary of the method: as §4
Mus musculus [22] = experiment: Toxicity in BALB/c nu/nu mouse xenografted with human DMS53 cells assessed as hepatocellular fibrosis at 8 mg/kg, iv administered for 5 days a week measured after 21 days by hematoxylin and eosin staining method; format: organism-based, DMS-53; design: dose 8 mg/kg, route intravenous; conditions: in vivo, 504 h; summary of the method: as §6
Mus musculus [23] = experiment: Toxicity in BALB/c nu/nu mouse xenografted with human DMS53 cells assessed as vacuolation at 4 mg/kg, iv administered for 5 days a week measured after 21 days by hematoxylin and eosin staining method; format: organism-based, DMS-53; design: dose 4 mg/kg, route intravenous; conditions: in vivo, 504 h; summary of the method: as §6

## CCN(C)C(=S)NN=C(c1ccccn1)c1ccccn1.Cl
Mus musculus [1]
  Activity: Non-toxic
Mus musculus [2]
  Activity: Toxic
Mus musculus [3]
  Activity: Toxic
Mus musculus [4]
  Activity: Non-toxic
Mus musculus [5]
  Activity: Toxic
Mus musculus [6]
  Activity: Non-toxic
Mus musculus [7]
  Activity: Toxic
Mus musculus [8]
  Activity: Non-toxic
Mus musculus [9]
  Activity: Toxic
Mus musculus [10]
  Activity: Non-toxic
Mus musculus [11]
  Activity: Non-toxic
Mus musculus [12]
  Activity: Non-toxic
Mus musculus [13]
  Activity: Non-toxic
Mus musculus [14]
  Activity: Non-toxic

## CN(C(=S)NN=C(c1ccccn1)c1ccccn1)C1CCCCC1.Cl
Mus musculus [15]
  Activity: Non-toxic
Mus musculus [16]
  Activity: Toxic
Mus musculus [17]
  Activity: Toxic
Mus musculus [18]
  Activity: Toxic
Mus musculus [19]
  Activity: Non-toxic
Mus musculus [20]
  Activity: Toxic
Mus musculus [21]
  Activity: Non-toxic
Mus musculus [22]
  Activity: Non-toxic
Mus musculus [23]
  Activity: Non-toxic
